# Measurements from publication PMC6379856 (ACS Chemical Biology, 2019).
# Experiments:
# [1] = tested on: other proteins in brown and white adipose tissue; assay type: biochemical, mouse; details: 10 μM, probe MB064
# How it was run: (§1)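 Cytosol proteomes from freshly isolated mouse white and brown adipose tissue were preincubated with test compound (10 µM) or DMSO. They were then labelled with probe MB064, resolved by SDS-PAGE and fluorescence-scanned. The gels were Western blotted with an anti-PLA2G16 antibody to locate native PLA2G16.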
# iNAT = target: T1, iNAT (Homo sapiens, UniProt Q96KN8); test: Competitive ABPP with probe MB064, cytosol proteome of transfected HEK293T cells; assay type: biochemical
# T1 sequence (Q96KN8 1-279): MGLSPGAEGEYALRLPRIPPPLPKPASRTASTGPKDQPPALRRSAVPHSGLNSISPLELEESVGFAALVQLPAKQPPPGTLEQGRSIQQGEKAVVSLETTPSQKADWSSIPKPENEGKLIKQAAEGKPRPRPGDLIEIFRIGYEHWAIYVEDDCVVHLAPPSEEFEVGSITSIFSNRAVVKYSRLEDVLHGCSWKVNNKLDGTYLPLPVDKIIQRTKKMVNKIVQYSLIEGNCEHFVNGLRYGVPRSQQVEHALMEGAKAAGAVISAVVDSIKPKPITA
# [2] = tested on: U2OS cells transfected with human PLA2G16; assay type: cell-based; details: 10 μM, 4 or 8 h, serum-free, in situ
# How it was run: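 U2OS cells transfected with human PLA2G16 were exposed in situ, under serum-free conditions, to DMSO vehicle or test compound at 10 µM for 4 or 8 h. Arachidonic acid levels were then measured. Significance was assessed by Student's t-test.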
# RARRES3 = target: T2, RARRES3 (Homo sapiens, UniProt Q9UL19); test: Competitive ABPP with probe MB064, cytosol proteome of transfected HEK293T cells; assay type: biochemical
# T2 sequence (Q9UL19 1-164): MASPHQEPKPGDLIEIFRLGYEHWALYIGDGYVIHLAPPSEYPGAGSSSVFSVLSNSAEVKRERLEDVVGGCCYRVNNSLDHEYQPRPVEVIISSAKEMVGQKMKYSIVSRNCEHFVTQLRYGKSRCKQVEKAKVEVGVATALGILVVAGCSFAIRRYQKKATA
# PLA2G16 [3] = target: T3, PLA2G16 (Homo sapiens, UniProt P53816); test: PC-A2 fluorescent substrate assay; assay type: biochemical
# T3 sequence (P53816 1-162): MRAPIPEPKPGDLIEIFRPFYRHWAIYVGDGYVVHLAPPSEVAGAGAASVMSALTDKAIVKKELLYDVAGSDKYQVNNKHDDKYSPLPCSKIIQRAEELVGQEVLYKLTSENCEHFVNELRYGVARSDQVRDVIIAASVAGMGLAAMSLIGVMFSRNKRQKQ
# How it was run: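 HEK293T cells overexpressing human PLA2G16 supplied the cytosol proteome used as enzyme source. Test compound was tested over a concentration range in the fluorescent PC-A2 phospholipid substrate assay. Dose–response curves were generated (n = 3).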
# endogenous PLA2G16 = target: T4, endogenous PLA2G16 (Mus musculus, UniProt Q8R3U1); test: Competitive ABPP with MB064 in cytosol proteome of mouse WAT and BAT; assay type: biochemical; details: 10 μM
# T4 sequence (Q8R3U1 1-162): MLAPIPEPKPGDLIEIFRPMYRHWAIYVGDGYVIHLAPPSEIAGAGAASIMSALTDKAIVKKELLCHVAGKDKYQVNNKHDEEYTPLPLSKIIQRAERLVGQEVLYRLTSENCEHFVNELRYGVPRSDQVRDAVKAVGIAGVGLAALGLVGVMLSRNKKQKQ
# How it was run: as §1
# PLA2G16 [4] = target: T3, PLA2G16; test: Competitive ABPP with probe MB064, cytosol proteome of transfected HEK293T cells; assay type: biochemical
# [5] = tested on: endogenously expressed serine hydrolases in mouse brain; test: Competitive gel-based ABPP in mouse brain proteomes with FP-TAMRA and MB064; assay type: biochemical
# How it was run: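 Mouse brain membrane and cytosol proteomes were treated with DMSO or test compound at 10 µM. Each was then labelled with MB064 or FP-TAMRA and resolved by SDS-PAGE with fluorescent scanning. Coomassie staining served as the protein loading control.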
# HepG2 cells = test: Oleic acid-induced lipid droplet formation; assay type: cell-based, human; details: 10 μM, 24 h, oleic acid 100 μM
# How it was run: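 HepG2 cells were given oleic acid (100 µM, 24 h) to induce steatosis and treated in situ with test compound (10 µM, 24 h). Lipid droplets were stained with Adipored. Significance was assessed by Student's t-test.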
IC50 (iNAT),IC50 (RARRES3),Ki (PLA2G16 [3]),labeling of native PLA2G16 by MB064 (endogenous PLA2G16),increase in potency compared to compound 1 in the ABPP-assay (PLA2G16 [4]; PLA2G16),"PLA2G16 labeling by MB064 (library screen) (PLA2G16 [4]; inhibitor at 10 μM, competitive ABPP)",SMILES,labeling of other proteins in brown and white adipose tissue [1],PLA2G16-induced increase in arachidonic acid [2],selectivity over brain serine hydrolases ([5]; gel-based ABPP assay (Figure S7)),lipid droplet formation induced by oleic acid (HepG2 cells),"labeling of proteins in mouse brain targeted by FP-TAMRA or MB064 ([5]; 10 μM, mouse brain membrane and cytosol proteome)"
25.1 nM,158 nM,20 nM,completely abolished,10 fold,–,"O=C(CCCc1ccccc1)C(=O)NCCc1ccc(Oc2ccc(C(F)(F)F)cn2)cc1 [LEI110, 2-oxo-5-phenyl-N-(4-((5-(trifluoromethyl)pyridin-2-yl)oxy)-phenethyl)pentanamide]",not affected,almost completely abolished,selective,reduction in lipid droplet formation,–
–,631 nM,–,completely abolished,–,almost completely abolished,"O=C(CCc1ccc(Cl)cc1)C(=O)NCCc1ccccc1 [Compound 1, 4-(4-chlorophenyl)-2-oxo-N-phenethylbutan-amide]",not affected,–,–,–,did not reduce the labeling of any proteins
